Measurements taken from ChEMBL document CHEMBL1143036, “Potential anti-inflammatory actions of the elmiric (lipoamino) acids” (2007).
The source made the active and inactive calls. The rule behind the calls is not given here.

Assays:
Mus musculus [1] = assay: Reduction of phorbol ester-induced ear edema in CD1 mouse assessed as ear thickness; assay type: functional, organism-based
RAW264.7 [2] = assay: Effect on iPGE2 level in LPS-induced mouse RAW264.7 cells at 10 uM by ELISA; assay type: functional
Summary of the method: (§1)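 RAW cells were seeded at 20,000/well and cultured 20 h at 37°C in 5% CO2, then washed and placed in serum-free RPMI. Compounds were added in DMSO at 1 or 10 uM final (N=3). LPS solution (1 ug/ml) was added 30 min later, with a further 2 h incubation. Centrifuged media were assayed by enzyme immunoassay for immunoreactive PGE and PGJ2 (pg/ml); the ratio is iPGJ/iPGE.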

RAW264.7 [3] = assay: Antiproliferative activity against LPS-induced mouse RAW264.7 cells assessed as number of cells at 0.1 uM after 48 hrs; assay type: functional
Summary of the method: (§2)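 RAW264.7 mouse macrophages were seeded at 500 cells/well and held 24 h at 37°C in 5% CO2. Compound was added (n=4 wells), then LPS solution (1 ug/ml) 1 h later, followed by 48 h incubation. Cell number was read as ATP luminescence (CellTiter-Glo), which is linear with cell count. Values are four-well means, […].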

RAW264.7 [4] = assay: Effect on iPGE2 level in LPS-induced mouse RAW264.7 cells at 1 uM by ELISA; assay type: functional; summary of the method: as §1
RAW264.7 [5] = assay: Ratio of iPGJ2 to iPGE in LPS-induced mouse RAW264.7 cells at 10 uM by ELISA; assay type: functional; summary of the method: as §1
RAW264.7 [6] = assay: Ratio of iPGJ2 to iPGE in LPS-induced mouse RAW264.7 cells at 1 uM by ELISA; assay type: functional; summary of the method: as §1
RAW264.7 [7] = assay: Antiproliferative activity against LPS-induced mouse RAW264.7 cells assessed as number of cells at 10 uM after 48 hrs; assay type: functional; summary of the method: as §2
RAW264.7 [8] = assay: Antiproliferative activity against LPS-induced mouse RAW264.7 cells assessed as number of cells at 1 uM after 48 hrs; assay type: functional; summary of the method: as §2
RAW264.7 [9] = assay: Effect on iPGJ2 level in LPS-induced mouse RAW264.7 cells at 1 uM by ELISA; assay type: functional; summary of the method: as §1
RAW264.7 [10] = assay: Effect on iPGJ2 level in LPS-induced mouse RAW264.7 cells at 10 uM by ELISA; assay type: functional; summary of the method: as §1
Mus musculus [11] = assay: Reduction of phorbol ester-induced ear edema in CD1 mouse assessed as ear thickness at 200 ug/ear; assay type: functional; parameters: scale not given: the % may be the effect or the level left
Summary of the method: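 Male CD-1 mice (34–40 g), topically dosed at 200 ug/ear in 10 ul acetone on the ipsilateral ear, with acetone alone on the contralateral ear. Phorbol ester was the edema inducer. Ear thickness was read by digital micrometer and expressed as the ipsilateral minus contralateral difference in microns. N = 8; paired t-test against vehicle.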

For `O=C1CCN(c2ccccc2)N1`, the Activity (Mus musculus [1]) was “inactive”.
With `CCCCCCCCCCCCCCCC(=O)NCC(=O)O` [PALMITOYL GLYCINE] the Activity (RAW264.7 [2]) was 128 pg/mL, the Activity (RAW264.7 [3]) was 5120 and the Activity (RAW264.7 [4]) was 103 pg/mL. For the same molecule, the Ratio (RAW264.7 [5]) was 3, the Ratio (RAW264.7 [6]) was 2 and the Cell number (RAW264.7 [7]) was 5108. It also gave a Cell number (RAW264.7 [8]) of 5524, an Activity (RAW264.7 [9]) of 219 pg/mL and an Activity (RAW264.7 [10]) of 401 pg/mL.
`CCCCCCCC/C=C\CCCCCCCC(=O)NCC(=O)O` [OLEOYL GLYCINE] was tested, and the Activity (RAW264.7 [3]) was 5172, the Cell number (RAW264.7 [7]) was 425 and the Cell number (RAW264.7 [8]) was 5557.
Work on `CCCCCCCC/C=C\CCCCCCCC(=O)N[C@@H](C)C(=O)O` yielded an Activity (RAW264.7 [3]) of 3637, a Cell number (RAW264.7 [7]) of 422 and a Cell number (RAW264.7 [8]) of 4533.
With `CCCCC/C=C\C/C=C\C/C=C\C/C=C\CCCC(=O)N[C@@H](C)C(=O)O` the Activity (RAW264.7 [2]) was 652 pg/mL, the Activity (RAW264.7 [3]) was 4781 and the Activity (RAW264.7 [4]) was 241 pg/mL. The Ratio (RAW264.7 [5]) was 62, the Ratio (RAW264.7 [6]) was 9 and the Cell number (RAW264.7 [7]) was 2110. The Cell number (RAW264.7 [8]) was 4735, the Activity (RAW264.7 [9]) was 2345 pg/mL and the Activity (RAW264.7 [10]) was 41059 pg/mL.
`CCCCC/C=C\C/C=C\C/C=C\C/C=C\CCCCCC(=O)NCC(=O)O` showed an Activity (RAW264.7 [3]) of 5131, a Cell number (RAW264.7 [7]) of 3574 and a Cell number (RAW264.7 [8]) of 5310.
Molecule `CCCCCCCCCCCCCCCC(=O)N[C@H](C)C(=O)O` has an Activity (RAW264.7 [2]) of 319 pg/mL, an Activity (RAW264.7 [4]) of 256 pg/mL and a Ratio (RAW264.7 [5]) of 9. The Ratio (RAW264.7 [6]) was 1, the Activity (RAW264.7 [9]) was 281 pg/mL and the Activity (RAW264.7 [10]) was 3079 pg/mL.
`CCCCC/C=C\C/C=C\C/C=C\C/C=C\CCCC(=O)NCC(=O)O` [ARACHIDONOYL GLYCINE] showed an Activity (Mus musculus [11]) of 40%, an Activity (RAW264.7 [2]) of 425 pg/mL and an Activity (RAW264.7 [3]) of 5630. For the same molecule, the Activity (RAW264.7 [4]) was 273 pg/mL, the Ratio (RAW264.7 [5]) was 229 and the Ratio (RAW264.7 [6]) was 147. It also gave a Cell number (RAW264.7 [7]) of 591, a Cell number (RAW264.7 [8]) of 6156 and an Activity (RAW264.7 [9]) of 40407 pg/mL. It also gave an Activity (RAW264.7 [10]) of 97830 pg/mL.
`CCCCC/C=C\C/C=C\C/C=C\CCCCC(=O)NCC(=O)O` was tested, and the Activity (RAW264.7 [2]) was 289 pg/mL, the Activity (RAW264.7 [3]) was 5435 and the Activity (RAW264.7 [4]) was 127 pg/mL. The Ratio (RAW264.7 [5]) was 277, the Ratio (RAW264.7 [6]) was 39 and the Cell number (RAW264.7 [7]) was 6602. For the same molecule, the Cell number (RAW264.7 [8]) was 5700, the Activity (RAW264.7 [9]) was 5040 pg/mL and the Activity (RAW264.7 [10]) was 80205 pg/mL.
`CCCCC/C=C\C/C=C\C/C=C\C/C=C\CCCCCC(=O)N[C@@H](C)C(=O)O` gave an Activity (RAW264.7 [3]) of 4668, a Cell number (RAW264.7 [7]) of 618 and a Cell number (RAW264.7 [8]) of 4415.
Work on `CCCCC/C=C\C/C=C\C/C=C\CCCCCCC(=O)NCC(=O)O` yielded an Activity (RAW264.7 [3]) of 5486, a Cell number (RAW264.7 [7]) of 647 and a Cell number (RAW264.7 [8]) of 5563.
Work on `CCCCCCCCCCCCCCCC(=O)N[C@@H](C)C(=O)O` yielded an Activity (RAW264.7 [2]) of 232 pg/mL, an Activity (RAW264.7 [3]) of 4541 and an Activity (RAW264.7 [4]) of 251 pg/mL. For the same molecule, the Ratio (RAW264.7 [5]) was 17, the Ratio (RAW264.7 [6]) was 1 and the Cell number (RAW264.7 [7]) was 432. For the same molecule, the Cell number (RAW264.7 [8]) was 4670 and the Activity (RAW264.7 [9]) was 261 pg/mL.
`CCCCC/C=C\C/C=C\C/C=C\C/C=C\CCCC(=O)N[C@H](C)C(=O)O` was tested, and the Activity (RAW264.7 [2]) was 269 pg/mL, the Activity (RAW264.7 [4]) was 124 pg/mL and the Ratio (RAW264.7 [5]) was 104. The Ratio (RAW264.7 [6]) was 12, the Activity (RAW264.7 [9]) was 1496 pg/mL and the Activity (RAW264.7 [10]) was 28224 pg/mL.
For `CCCCC/C=C\C/C=C\C/C=C\CCCCCCC(=O)N[C@@H](C)C(=O)O`, the Activity (RAW264.7 [3]) was 4326, the Cell number (RAW264.7 [7]) was 637 and the Cell number (RAW264.7 [8]) was 4680.
With `COc1ccc2cc([C@H](C)C(=O)O)ccc2c1` [NAPROXEN] the Activity (RAW264.7 [2]) was 75 pg/mL, the Ratio (RAW264.7 [5]) was 1 and the Activity (RAW264.7 [10]) was 70 pg/mL.
Work on `CCCCC/C=C\C/C=C\CCCCCCCCCC(=O)NCC(=O)O` yielded an Activity (RAW264.7 [3]) of 2945, a Cell number (RAW264.7 [7]) of 609 and a Cell number (RAW264.7 [8]) of 5738.
`CCCCC/C=C\C/C=C\CCCCCCCCCC(=O)N[C@@H](C)C(=O)O` was tested, and the Activity (RAW264.7 [3]) was 3641, the Cell number (RAW264.7 [7]) was 605 and the Cell number (RAW264.7 [8]) was 4397.
With `CCCCC/C=C\C/C=C\CCCCCCCC(=O)NCC(=O)O` [LINOLEOYL GLYCINE] the Activity (RAW264.7 [3]) was 5979, the Cell number (RAW264.7 [7]) was 713 and the Cell number (RAW264.7 [8]) was 4595.
In the case of `CCCCC/C=C\C/C=C\CCCCCCCC(=O)N[C@@H](C)C(=O)O`, the Activity (RAW264.7 [3]) is reported as 3955, the Cell number (RAW264.7 [7]) is reported as 621 and the Cell number (RAW264.7 [8]) is reported as 4233.
For `CCCCCCCCCCCCCCCCCC(=O)NCC(=O)O`, the Activity (RAW264.7 [2]) was 126 pg/mL, the Activity (RAW264.7 [4]) was 121 pg/mL and the Ratio (RAW264.7 [5]) was 1. It also gave a Ratio (RAW264.7 [6]) of 1, an Activity (RAW264.7 [9]) of 201 pg/mL and an Activity (RAW264.7 [10]) of 159 pg/mL.
Molecule `CCCCC/C=C\C/C=C\C/C=C\CCCCC(=O)N[C@@H](C)C(=O)O` has an Activity (RAW264.7 [3]) of 4247, a Cell number (RAW264.7 [7]) of 2696 and a Cell number (RAW264.7 [8]) of 4557.
